Measurements as given in ChEMBL document CHEMBL4196192, “MEPicides: α,β-Unsaturated Fosmidomycin Analogues as DXR Inhibitors against Malaria” (J Med Chem, 2018).
Active and inactive are the calls of the source. No cut-off for these calls is given here.

How the values were obtained:
[1] = target: T1, 1-deoxy-D-xylulose 5-phosphate reductoisomerase, apicoplastic (Plasmodium falciparum (isolate 3D7)) (UniProt Q8IKG4); assay: Inhibition of Plasmodium falciparum DXR assessed as reduction in NADPH oxidation at 100 uM in presence of DOXP by UV-visible spectrophotometry
T1 sequence (whole entry): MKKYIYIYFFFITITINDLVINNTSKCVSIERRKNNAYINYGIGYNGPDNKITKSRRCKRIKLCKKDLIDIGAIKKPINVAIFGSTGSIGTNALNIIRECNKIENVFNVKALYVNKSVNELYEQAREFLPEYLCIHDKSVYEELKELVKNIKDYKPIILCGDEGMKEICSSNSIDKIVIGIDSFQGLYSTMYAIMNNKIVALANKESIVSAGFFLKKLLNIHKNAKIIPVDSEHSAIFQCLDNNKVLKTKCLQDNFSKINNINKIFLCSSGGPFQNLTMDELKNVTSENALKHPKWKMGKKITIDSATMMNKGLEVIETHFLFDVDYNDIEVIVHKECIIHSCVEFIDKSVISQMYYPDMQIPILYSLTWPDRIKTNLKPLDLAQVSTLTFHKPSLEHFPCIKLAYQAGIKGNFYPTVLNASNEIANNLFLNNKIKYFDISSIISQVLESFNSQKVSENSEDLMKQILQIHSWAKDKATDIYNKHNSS
In short: (§1)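 Recombinant P. falciparum DXR (0.86 μM) in 100 mM Tris pH 7.8, 25 mM MgCl2, 150 μM NADPH, at 37 °C; inhibitor at a single 100 μM; reaction started with 144 μM DOXP; NADPH oxidation followed at 340 nm by UV-vis spectrophotometry; percent remaining activity; duplicate.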

Plasmodium falciparum [2] = assay: Growth inhibition of Plasmodium falciparum 3D7 asynchronous cultures by PicoGreen dye based assay; type: functional, organism-based
Plasmodium falciparum [3] = assay: Growth inhibition of Plasmodium falciparum; type: functional, organism-based
[4] = target: T2, 1-deoxy-D-xylulose 5-phosphate reductoisomerase, apicoplastic (Plasmodium falciparum (isolate 3D7), UniProt Q8IKG4); assay: Inhibition of Plasmodium falciparum DXR assessed as reduction in NADPH oxidation in presence of DOXP by UV-visible spectrophotometry
T2 sequence (Q8IKG4 whole entry): T1 sequence (whole entry)
In short: (§2)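 Recombinant P. falciparum DXR (0.86 μM) in 100 mM Tris pH 7.8, 25 mM MgCl2 and 150 μM NADPH at 37 °C. Reaction started with 144 μM DOXP. NADPH oxidation followed at 340 nm by UV–visible spectrophotometry. Compounds were screened first at a single 100 μM concentration as percent remaining activity. Assays were run in duplicate.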

[5] = target: T2, 1-deoxy-D-xylulose 5-phosphate reductoisomerase, apicoplastic; assay: Inhibition of Plasmodium falciparum DXR; in short: as §2
[6] = target: T1, 1-deoxy-D-xylulose 5-phosphate reductoisomerase, apicoplastic (Plasmodium falciparum (isolate 3D7)); assay: Inhibition of Plasmodium falciparum DXR assessed as remaining enzyme activity by measuring NADPH oxidation at 100 uM in presence of DOXP by UV-visible spectrophotometry; in short: as §1
Plasmodium berghei [7] = assay: (§3) Antimalarial activity against luciferase-expressing Plasmodium berghei ANKA infected in Swiss Webster mouse assessed as reduction in parasitemia at 20 mg/kg, ip administered daily for 5 days starting from 2 days post infection by luciferase-luciferin based reporter assay; type: functional, organism-based
Plasmodium falciparum [8] = assay: Growth inhibition of Plasmodium falciparum containing had1 mutation at 0.01 to 100 uM by PicoGreen dye based assay; type: functional, organism-based
HepG2 = assay: Cytotoxicity in human HepG2 cells; type: cell-based
[9] = Half life in mouse liver microsomes; type: ADME, microsome
[10] = Selectivity index, ratio of IC50 for cytotoxicity in human HepG2 cells to IC50 for growth inhibition of Plasmodium falciparum 3D7 asynchronous cultures; type: toxicity, cell-based; conditions: read-out: Ratio IC50
Plasmodium falciparum [11] = assay: Growth inhibition of Plasmodium falciparum 3D7 asynchronous cultures at 0.01 to 100 uM incubated for 72 hrs in presence of excess IPP by PicoGreen dye based assay; type: functional, organism-based
Plasmodium falciparum [12] = assay: Growth inhibition of Plasmodium falciparum containing had1 mutation expressing GFP-HAD1 by PicoGreen dye based assay; type: functional, organism-based
[13] = Half life in mouse plasma; type: ADME, cell-free
Plasmodium falciparum [14] = assay: Resistance index, ratio of IC50 for Plasmodium falciparum containing had1 mutation to IC50 for growth inhibition of wild type Plasmodium falciparum 3D7 asynchronous cultures; type: functional
[15] = target: T1, 1-deoxy-D-xylulose 5-phosphate reductoisomerase, apicoplastic (Plasmodium falciparum (isolate 3D7)); assay: Inhibition of DXR in Plasmodium falciparum 3D7 assessed as reduction in MEcPP levels at 5 times growth inhibitory IC50 incubated for 10 hrs by LC-MS/MS method
Plasmodium berghei [16] = assay: as §3, with “parasitemia by measuring reduction in luciferin signal intensity” for “parasitemia”, “50” for “20”, “assay relative to untreated control” for “assay”; type: functional, organism-based
Mus musculus [17] = assay: Toxicity in luciferase-expressing Plasmodium berghei ANKA infected Swiss Webster mouse assessed as induction of adverse events at 20 mg/kg, ip administered daily for 5 days starting from 2 days post infection; type: organism-based; conditions: in vivo
In short: (§4)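 Female Swiss Webster mice (25–30 g) infected ip with 10^3 luciferase-expressing P. berghei, then given ip doses daily for 5 days from day 2 in 2% methylcellulose/0.5% Tween 80 vehicle, groups of five; mice observed for adverse effects over the dosing period.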

[18] = target: T1, 1-deoxy-D-xylulose 5-phosphate reductoisomerase, apicoplastic (Plasmodium falciparum (isolate 3D7)); assay: Inhibition of DXR in Plasmodium falciparum 3D7 assessed as reduction in MEP levels at 5 times growth inhibitory IC50 incubated for 10 hrs by LC-MS/MS method
[19] = target: T1, 1-deoxy-D-xylulose 5-phosphate reductoisomerase, apicoplastic (Plasmodium falciparum (isolate 3D7)); assay: Inhibition of DXR in Plasmodium falciparum 3D7 assessed as reduction in CDP-ME levels at 5 times growth inhibitory IC50 incubated for 10 hrs by LC-MS/MS method
Plasmodium berghei [20] = assay: as §3, with “parasitemia by measuring reduction in luciferin signal intensity” for “parasitemia”, “assay relative to untreated control” for “assay”; type: functional
Mus musculus [21] = assay: Toxicity in luciferase-expressing Plasmodium berghei ANKA infected Swiss Webster mouse assessed as induction of adverse events at 50 mg/kg, ip administered daily for 5 days starting from 2 days post infection; type: organism-based; conditions: in vivo; in short: as §4
Plasmodium falciparum [22] = assay: Effect on DXR protein level in Plasmodium falciparum 3D7 at 5 times growth inhibitory IC50 incubated for 10 hrs by LC-MS/MS method; type: organism-based

**Q.** With COC(=O)N(O)C/C=C/P(=O)(O)O as the molecule, how does the inhibition [1] read?
**A.** > 75%

**Q.** What about the IC50 (Plasmodium falciparum [2]) of the same molecule?
**A.** 28.6 µM

**Q.** Which IC50 (Plasmodium falciparum [2]) does the source give for C[C@@H]1CC[C@H]2[C@@H](C)C(=O)O[C@@H]3O[C@@]4(C)CC[C@@H]1[C@]32OO4 [ARTEMISININ] here?
**A.** 0.0104 µM

**Q.** For CC(=O)N(C/C=C/P(=O)(O)O)OC(C)c1ccccc1 (configuration not stated), which inhibition [1] is on record?
**A.** > 75%

**Q.** What about the IC50 (Plasmodium falciparum [2]) of the same molecule?
**A.** 1.2 µM

**Q.** Which IC50 (Plasmodium falciparum [2]) does the source give for COC(=O)N(O)C/C=C/P(=O)(OCOC(=O)C(C)(C)C)OCOC(=O)C(C)(C)C here?
**A.** 23.7 µM

**Q.** Which inhibition [1] does the source give for CC(=O)N(O)CCCP(=O)(O)O here?
**A.** > 75%

**Q.** What about the IC50 (Plasmodium falciparum [3]) of the same molecule?
**A.** 0.09 to 0.35 µM

**Q.** And the IC50 [4]?
**A.** 0.023 µM

**Q.** What about the IC50 [5] of the same molecule?
**A.** 0.024 µM

**Q.** And the IC50 (Plasmodium falciparum [2])?
**A.** 0.511 µM

**Q.** Which inhibition [1] does the source give for O=C(N(O)C/C=C/P(=O)(O)O)C(F)(F)F here?
**A.** > 75%

**Q.** What about the Activity [6] of the same molecule?
**A.** 37%

**Q.** What about the IC50 (Plasmodium falciparum [2]) of the same molecule?
**A.** 113 µM

**Q.** Which inhibition [1] does the source give for CC(=O)N(C/C=C/P(=O)(O)O)OCc1ccc(-c2ccccc2)cc1 here?
**A.** > 75%

**Q.** And the IC50 (Plasmodium falciparum [2])?
**A.** 2.3 µM

**Q.** With O=CN(O)CCCP(=O)(O)O [FOSMIDOMYCIN SODIUM] as the molecule, how does the inhibition [1] read?
**A.** > 75%

**Q.** And the IC50 (Plasmodium falciparum [3])?
**A.** 0.09 to 0.35 µM

**Q.** What about the IC50 (Plasmodium falciparum [2]) of the same molecule?
**A.** 1.09 µM

**Q.** With CCN(CC)CCCC(C)Nc1ccnc2cc(Cl)ccc12 (configuration not stated) as the molecule, how does the Activity (Plasmodium berghei [7]) read?
**A.** Active

**Q.** Which inhibition [1] does the source give for CC(=O)N(O)C/C=C/P(=O)(O)O here?
**A.** > 75%

**Q.** And the IC50 [4]?
**A.** 0.206 µM

**Q.** And the IC50 (Plasmodium falciparum [2])?
**A.** 0.202 µM

**Q.** Which results are given for CC(=O)N(C/C=C/P(=O)(O)O)OCc1ccc(C(C)C)cc1?
**A.** inhibition [1]: > 75%; growth inhibition (GI) (Plasmodium falciparum [8]): inactive; IC50 (Plasmodium falciparum [2]): 1.1 µM

**Q.** What does the source list for O=CN(O)C/C=C/P(=O)([O-])O.[Na+]?
**A.** inhibition [1]: > 75%; IC50 (HepG2): > 50 µM; t1/2 [9]: > 1 h; selectivity ratio [10]: 2630; growth inhibition (GI) (Plasmodium falciparum [11]): inactive; growth inhibition (GI) (Plasmodium falciparum [12]): Active; IC50 (Plasmodium falciparum [2]): 0.019 µM; t1/2 [13]: > 2 h; Ratio IC50 (Plasmodium falciparum [14]): 3.4

**Q.** For CC(=O)N(O)C/C=C/P(=O)(OCOC(=O)C(C)(C)C)OCOC(=O)C(C)(C)C, which IC50 (Plasmodium falciparum [2]) is on record?
**A.** 0.018 µM

**Q.** Which inhibition [1] does the source give for CC(=O)N(C/C=C/P(=O)(O)O)OCc1ccc2ccccc2c1 here?
**A.** > 75%

**Q.** And the Activity [6]?
**A.** 25%

**Q.** What about the IC50 (Plasmodium falciparum [2]) of the same molecule?
**A.** 26.1 µM

**Q.** For CC(=O)N(C/C=C/P(=O)(OCOC(=O)C(C)(C)C)OCOC(=O)C(C)(C)C)OCc1ccc2ccccc2c1, which IC50 (Plasmodium falciparum [2]) is on record?
**A.** 50.5 µM

**Q.** Which IC50 (Plasmodium falciparum [2]) does the source give for CC(C)(C)C(=O)OCOP(=O)(/C=C/CN(O)C(=O)C(F)(F)F)OCOC(=O)C(C)(C)C here?
**A.** 14.3 µM

**Q.** For CC(=O)N(C/C=C/P(=O)(OCOC(=O)C(C)(C)C)OCOC(=O)C(C)(C)C)OCc1ccc(C(C)C)cc1, which IC50 (Plasmodium falciparum [2]) is on record?
**A.** 55.2 µM

**Q.** Which IC50 (Plasmodium falciparum [2]) does the source give for CC(=O)N(C/C=C/P(=O)(OCOC(=O)C(C)(C)C)OCOC(=O)C(C)(C)C)OCc1ccc(-c2ccccc2)cc1 here?
**A.** 44.1 µM

**Q.** With CC(=O)N(CCCP(=O)(OCOC(=O)C(C)(C)C)OCOC(=O)C(C)(C)C)OCc1ccc2ccccc2c1 as the molecule, how does the IC50 (Plasmodium falciparum [3]) read?
**A.** 33.2 µM

**Q.** With CC(C)(C)C(=O)OCOP(=O)(/C=C/CN(O)C=O)OCOC(=O)C(C)(C)C as the molecule, how does the inhibition [15] read?
**A.** Active

**Q.** And the Activity (Plasmodium berghei [16])?
**A.** Active

**Q.** And the IC50 (HepG2)?
**A.** > 50 µM

**Q.** What about the Activity (Mus musculus [17]) of the same molecule?
**A.** Non-Toxic

**Q.** And the inhibition [18]?
**A.** Active

**Q.** And the inhibition [19]?
**A.** Active

**Q.** And the “log(activity)” value (Plasmodium berghei [20])?
**A.** 3

**Q.** And the “growth inhibition (GI)” value (Plasmodium falciparum [11])?
**A.** inactive

**Q.** And the Activity (Mus musculus [21])?
**A.** Non-Toxic

**Q.** And the Activity (Plasmodium falciparum [22])?
**A.** Non-Toxic

**Q.** What about the “growth inhibition (GI)” value (Plasmodium falciparum [12]) of the same molecule?
**A.** Active

**Q.** What about the IC50 (Plasmodium falciparum [2]) of the same molecule?
**A.** 0.013 µM

**Q.** What about the t1/2 [13] of the same molecule?
**A.** < 0.083 h
